Results from different studies.
Compare with care: the assays were run in different laboratories.

Compound	assay	test system	conditions	solubility
CC[C@H](C)[C@H](NC(=O)[C@H](CO)NC(=O)[C@H](CCCNC(=N)N)NC(C)=O)C(=O)N[C@H]1CSSC[C@@H](C(=O)N[C@H](C(N)=O)[C@@H](C)O)NC(=O)[C@H](CCCNC(=N)N)NC(=O)[C@H](Cc2cnc[nH]2)NC(=O)[C@H](C)NC(=O)CNC(=O)[C@H](Cc2c[nH]c3ccccc23)NC(=O)[C@H](CC(=O)O)NC(=O)[C@H](CCC(N)=O)NC(=O)[C@H](Cc2ccc(O)cc2)NC(=O)[C@H](C(C)C)NC1=O	–	PBS	pH 7.4	2840 µg/mL
Clc1ccc(CSc2nnc(-c3ccccn3)n2Cc2ccco2)cc1Cl	–	aqueous buffer	pH 6.2	0.29 µg/mL
O=C(CCCN1CCC2(CC1)C(=O)NCN2c1ccccc1)N(CC1CCCCC1)c1ccccc1	–	PBS	24 h, pH 7.4, 37 °C	626 µM
CCc1cc(OC)cc2c(/C=N/NC(=N)NCCc3ccc(C#N)cc3)c[nH]c12	–	PBS	2 h, pH 7.4	55.5 µM
O=C1C=C(N(Cc2ccc(Cl)nc2)CC(F)F)CO1	–	methanol	20 °C	> 250000 µg/mL
COc1ccc(NC(=O)N2CCCCN3[C@H](CN(C)C)[C@H](c4ccc(C#Cc5ccccc5)cc4)[C@@H]3C2)cc1	–	aqueous buffer	pH 7	33 µM
CC[C@H](C)[C@H](NC(=O)[C@H](CO)NC(=O)[C@H](CCCNC(=N)N)NC(C)=O)C(=O)N[C@H]1CSSC[C@@H](C(=O)N[C@H](C(N)=O)[C@@H](C)O)NC(=O)[C@H](CCCNC(=N)N)NC(=O)[C@H](Cc2c[nH]cn2)NC(=O)[C@H](C)NC(=O)CNC(=O)[C@H](Cc2c[nH]c3ccccc23)NC(=O)[C@H](CC(=O)O)NC(=O)[C@H](CCC(N)=O)NC(=O)[C@H](Cc2ccc3ccccc3c2)NC(=O)[C@H](C(C)C)NC1=O	–	PBS	pH 7.4	2170 µg/mL
C#Cc1ccc2c(c1)C(c1ccccn1)=NCc1c(-c3cnco3)ncn1-2.Cl	–	water	24 h, 25 °C	5560 µg/mL
CC[C@H](C)[C@H](NC(=O)[C@H](CO)NC(=O)[C@H](CCCNC(=N)N)NC(C)=O)C(=O)N[C@H]1CSSC[C@@H](C(=O)N[C@H](C(N)=O)[C@@H](C)O)NC(=O)[C@H](CCCNC(=N)N)NC(=O)[C@H](Cc2c[nH]cn2)NC(=O)[C@H](Cc2cccc3ccccc23)NC(=O)CNC(=O)[C@H](Cc2c[nH]c3ccccc23)NC(=O)[C@H](CC(=O)O)NC(=O)[C@H](CCC(N)=O)NC(=O)[C@H](Cc2cccc3ccccc23)NC(=O)[C@H](C(C)C)NC1=O	–	PBS	pH 7.4	200 µg/mL
CC(/C=C/[C@@H]1C[C@]2(CO2)CC(C)(C)O1)=C\C[C@H]1OC[C@@H](NC(=O)/C=C\[C@H](C)OC(=O)C(C)(C)C)CO1	HPLC	PBS	–	> 10 µM
CC[C@H](C)[C@H](NC(C)=O)C(=O)N[C@H]1CSSC[C@@H](C(=O)N[C@H](C(N)=O)[C@@H](C)O)NC(=O)[C@H](CCCNC(=N)N)NC(=O)[C@H](Cc2c[nH]cn2)NC(=O)[C@](C)(CC)NC(=O)CNC(=O)[C@H](Cc2c[nH]c3ccccc23)NC(=O)[C@H](CC(=O)O)NC(=O)[C@H](CCC(N)=O)NC(=O)[C@H](Cc2c[nH]c3ccccc23)NC(=O)[C@H](C(C)C)NC1=O	–	PBS	pH 7.4	3470 µg/mL
O=c1[nH]c2ccccc2n1CCCN1CCC(n2c(=O)[nH]c3cc(Cl)ccc32)CC1	–	FaSSIF	24 h, pH 7.4, 37 °C	135 µg/mL
CCCCCCC#Cc1cncc(-c2nnc(SCc3cc([N+](=O)[O-])cc([N+](=O)[O-])c3)n2C)c1	–	PBS	–	< 1.6 µM
